The record followed here is ChEMBL document CHEMBL1671679, “Lack of pharmacokinetic interaction between amdoxovir and reduced- and standard-dose zidovudine in HIV-1-infected individuals” (Antimicrob Agents Chemother, 2010).

Data set [1] can be described thus: Drug level in HIV-1 infected patient urine on day 10 assessed as zidovudine-5-O-glucoronide level by LC-MS/MS analysis. The class given is ADME. The following applies: human, in vivo. An outline of the steps:
(§1)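 At steady state (day 10), urine collected over one 12-h dose interval was analyzed by LC-MS/MS for AMDX, DXG, ZDV and ZDV-5′-O-glucuronide. Samples were diluted 100-fold, and the assay was linear from 1 to 500 μg/ml. Results are expressed as percentage of the dose recovered as each analyte (geometric means). Subjects were untreated HIV-1-infected adults.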

Data set [2] is described as follows: Drug level in HIV-1 infected patient urine at 200 mg, po bid on day 10 coadministered with 500 mg, po bid amdoxovir by LC-MS/MS analysis. The class given is ADME, organism-based. The following applies: human, read-out: Drug uptake. An outline of the steps:
as §1

Data set [3] in a line: Half life in HIV-1 infected patient at 300 mg, po bid on day 10 coadministered with 500 mg, po bid amdoxovir by LC-MS/MS analysis. The following applies: human, in vivo. Format: ADME, organism-based. The essentials:
(§2)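 Untreated Hispanic HIV-1-infected adults (viral load ≥5,000 copies/ml, CD4 ≥200 cells/mm3). Blood was drawn into DCF-containing EDTA tubes on day 1 (0–12 h) and on day 10 (0–48 h post last dose), then stored at −80°C. Plasma was methanol-extracted with an internal standard and run by LC-MS/MS (2–3,000 ng/ml AMDX/DXG; 2–5,000 ng/ml ZDV). Noncompartmental analysis assumed extravascular input; τ = 12 h; geometric means reported; accumulation was taken as AUCτ day 10/day 1.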

The nature of data set [4]: Tmax in HIV-1 infected patient at 200 mg, po bid on day 10 coadministered with 500 mg, po bid amdoxovir by LC-MS/MS analysis. Format: ADME, organism-based. The following applies: human, in vivo. The essentials: (§3)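 Untreated Hispanic HIV-infected adults (VL ≥5,000 copies/ml, CD4 ≥200 cells/mm3) dosed orally b.i.d. for 10 days. Methanol extraction with internal standard, then LC-MS/MS for ZDV. Noncompartmental steady-state Tmax reported as geometric mean.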

Data set [5] is described as follows: Drug level in HIV-1 infected patient urine at 300 mg, po bid on day 10 coadministered with 500 mg, po bid amdoxovir by LC-MS/MS analysis. The class given is ADME, organism-based. Conditions: human, read-out: Drug uptake. The essentials:
as §1

The species entered for data set [6] is Homo sapiens. The data set is described as follows: Ratio of AUC (0 to 12 hrs) in HIV-1 infected patient on day 10 to AUC ( 0 to 12 hrs) in HIV-1 infected patient on day 1. Format: ADME, organism-based. The following applies: in vivo. An outline of the steps:
(§4)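 Untreated Hispanic HIV-infected adults (VL ≥5,000 copies/ml, CD4 ≥200 cells/mm3) dosed orally b.i.d. Plasma sampled 0–12 h after first dose (day 1) and 0–48 h after last dose (day 10) into DCF-containing EDTA tubes, stored −80°C. ZDV measured by validated LC-MS/MS (linear 2–5,000 ng/ml). Noncompartmental analysis assuming extravascular input. Accumulation taken as AUCτ (τ = 12 h) day 10 / AUCτ day 1, as geometric means.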

The nature of data set [7]: Tmax in HIV-1 infected patient at 300 mg, po bid on day 10 coadministered with 500 mg, po bid amdoxovir by LC-MS/MS analysis. Format: ADME, organism-based. The following applies: human, in vivo. An outline of the steps:
as §3

Data set [8] concerns Homo sapiens. The experiment in a line: Ratio of AUC (0 to 12 hrs) in HIV-1 infected patient at 300 mg, po bid on day 10 coadministered with 500 mg, po bid amdoxovir to AUC (0 to 12 hrs) in HIV-1 infected patient at 300 mg, po bid on day 1 coadministered with 500 mg, po bid amdoxovir. The class given is ADME, organism-based. Conditions: in vivo. An outline of the steps:
as §4

Data set [9] concerns Homo sapiens. The experiment in a line: Ratio of AUC (0 to 12 hrs) in HIV-1 infected patient at 200 mg, po bid on day 10 coadministered with 500 mg, po bid amdoxovir to AUC (0 to 12 hrs) in HIV-1 infected patient at 200 mg, po bid on day 1 coadministered with 500 mg, po bid amdoxovir. Format: ADME, organism-based. The following applies: in vivo. An outline of the steps:
as §4

Data set [10] in a line: Apparent oral clearance in HIV-1 infected patient at 200 mg, po bid on day 10 coadministered with 500 mg, po bid amdoxovir by LC-MS/MS analysis. The following applies: human, in vivo. The class given is ADME, organism-based. An outline of the steps: as §2
Data set [11] can be described thus: Drug level in HIV-1 infected patient urine assessed as zidovudine-5-O-glucoronide level at 200 mg, po bid on day 10 coadministered with 500 mg, po bid amdoxovir by LC-MS/MS analysis. Format: ADME, organism-based. Conditions: human, in vivo. The essentials:
as §1

The nature of data set [12]: Drug level in HIV-1 infected patient urine on day 10 by LC-MS/MS analysis. The class given is ADME. The following applies: human, read-out: Drug uptake. An outline of the steps:
as §1

Data set [13] can be described thus: Half life in HIV-1 infected patient at 200 mg, po bid on day 10 coadministered with 500 mg, po bid amdoxovir by LC-MS/MS analysis. The following applies: human, in vivo. Format: ADME, organism-based. The essentials:
as §2

Data set [14] can be described thus: Apparent oral clearance in HIV-1 infected patient on day 10 by LC-MS/MS analysis. Format: ADME, organism-based. The following applies: human, in vivo. An outline of the steps: as §2
Data set [15] can be described thus: Drug level in HIV-1 infected patient urine assessed as zidovudine-5-O-glucoronide level at 300 mg, po bid on day 10 coadministered with 500 mg, po bid amdoxovir by LC-MS/MS analysis. Format: ADME, organism-based. Conditions: human, in vivo. An outline of the steps:
as §1

Data set [16] can be described thus: Tmax in HIV-1 infected patient on day 10 by LC-MS/MS analysis. The class given is ADME, organism-based. Conditions: human, in vivo. The essentials:
as §3

The nature of data set [17]: Half life in HIV-1 infected patient on day 10 by LC-MS/MS analysis. The following applies: human, in vivo. The class given is ADME, organism-based. An outline of the steps: as §2
Data set [18] can be described thus: Apparent oral clearance in HIV-1 infected patient at 300 mg, po bid on day 10 coadministered with 500 mg, po bid amdoxovir by LC-MS/MS analysis. The class given is ADME, organism-based. The following applies: human, in vivo. An outline of the steps:
as §2

For the compound `Cc1cn([C@H]2C[C@H](N=[N+]=[N-])[C@@H](CO)O2)c(=O)[nH]c1=O` [ZIDOVUDINE], the Drug uptake in [1] was 61.15%; in data set [11], 61.87%; in [15], 62.89%. Besides, the dose excreted in [2] was 5.88%; in data set [5], 6.74%; in data set [12], 6.24%. Besides, the values for the half-life in [3], in [13] and in [17] were 2.4 h, 2.5 h and 2.2 h, respectively. The time of peak concentration (Tmax) in data set [4], in data set [7] and in [16] was 0.5 h in each case. The “Ratio AUC” value in the data set listed under Homo sapiens [6] was 1.21; with Homo sapiens [8] it was 0.86; with Homo sapiens [9] it was 1.04. The CL/F (as a rule, the apparent clearance, not corrected for the fraction that reaches the circulation) was 39 mL/min/kg in data set [10], 23.2 mL/min/kg in data set [14] and 30 mL/min/kg in data set [18].
